Data: ChEMBL document CHEMBL1136980, “Synthesis of novel 3-(1-(1-substituted piperidin-4-yl)-1H-1,2,3-triazol-4-yl)-1,2,4-oxadiazol-5(4H)-one as antifungal agents” (2009)
Converted amounts (≈) assume the structure as drawn. The source made the active and inactive calls. The calls are words filed in the database; no cut-off is given here.

Assays:
Candida albicans [1] = assay: Antifungal activity against Candida albicans NCIM 3471 by agar plate assay; type: functional
Procedure, shortened: (§1)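 In vitro MIC determined by standard agar plate method (cup plate format). Compounds were tested in dimethyl sulfoxide, with DMSO alone as solvent control. Miconazole and fluconazole served as reference standards.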

Fusarium oxysporum = assay: Antifungal activity against Fusarium oxysporum NCIM 1332 by agar plate assay; type: functional; procedure, shortened: as §1
Aspergillus flavus [2] = assay: Antifungal activity against Aspergillus flavus NCIM 539 by agar plate assay; type: functional; procedure, shortened: as §1
Aspergillus niger [3] = assay: Antifungal activity against Aspergillus niger NCIM 1196 by agar plate assay; type: functional; procedure, shortened: as §1
Cryptococcus neoformans [4] = assay: Antifungal activity against Cryptococcus neoformans NCIM 576 by agar plate assay; type: functional; procedure, shortened: as §1
Aspergillus flavus [5] = assay: Antifungal activity against Aspergillus flavus NCIM 539 at 200 ug/mL by agar plate assay; type: functional, organism-based
Aspergillus niger [6] = assay: Antifungal activity against Aspergillus niger NCIM 1196 at 200 ug/mL by agar plate assay; type: functional, organism-based
Candida albicans [7] = assay: Antifungal activity against Candida albicans NCIM 3471 at 200 ug/mL by agar plate assay; type: functional, organism-based
Cryptococcus neoformans [8] = assay: Antifungal activity against Cryptococcus neoformans NCIM 576 at 200 ug/mL by agar plate assay; type: functional, organism-based

SMILES | MIC (Candida albicans [1]) [µg/mL] | MIC (Fusarium oxysporum) [µg/mL] | MIC (Aspergillus flavus [2]) [µg/mL] | MIC (Aspergillus niger [3]) [µg/mL] | MIC (Cryptococcus neoformans [4]) [µg/mL] | Activity (Aspergillus flavus [5]) | Activity (Aspergillus niger [6]) | Activity (Candida albicans [7]) | Activity (Cryptococcus neoformans [8])
CC(C)(C)OC(=O)N1CCC(n2cc(/C(N)=N/O)nn2)CC1 | 35 (≈ 113 µM) | 35 (≈ 113 µM) | 20 (≈ 64.4 µM) | 20 (≈ 64.4 µM) | 40 (≈ 129 µM) |  |  |  | 
CCOC(=O)c1cn(C2CCN(C(=O)OC(C)(C)C)CC2)nn1 | 40 (≈ 123 µM) | 44 (≈ 136 µM) | 22 (≈ 67.8 µM) | 19 (≈ 58.6 µM) | 35 (≈ 108 µM) |  |  |  | 
CCCC(=O)N1CCC(n2cc(-c3noc(=O)[nH]3)nn2)CC1 | 90 (≈ 294 µM) | 95 (≈ 310 µM) |  |  | 85 (≈ 277 µM) | inactive | inactive |  | 
Clc1ccc(COC(Cn2ccnc2)c2ccc(Cl)cc2Cl)c(Cl)c1 (stereo not given) [MICONAZOLE] | 25 (≈ 60.1 µM) | 25 (≈ 60.1 µM) | 12.5 (≈ 30 µM) | 12.5 (≈ 30 µM) | 25 (≈ 60.1 µM) |  |  |  | 
CC(C)(C)OC(=O)N1CCC(n2cc(C#N)nn2)CC1 |  | 90 (≈ 325 µM) | 55 (≈ 198 µM) | 50 (≈ 180 µM) |  |  |  | inactive | inactive
CS(=O)(=O)N1CCC(n2cc(-c3noc(=O)[nH]3)nn2)CC1 | 20 (≈ 63.6 µM) | 25 (≈ 79.5 µM) | 15 (≈ 47.7 µM) | 10 (≈ 31.8 µM) | 27.5 (≈ 87.5 µM) |  |  |  | 
CCC(=O)N1CCC(n2cc(-c3noc(=O)[nH]3)nn2)CC1 | 85 (≈ 291 µM) | 90 (≈ 308 µM) | 42 (≈ 144 µM) | 42 (≈ 144 µM) | 85 (≈ 291 µM) |  |  |  | 
CC(C)(C)OC(=O)N1CCC(n2cc(C(N)=O)nn2)CC1 | 50 (≈ 169 µM) | 55 (≈ 186 µM) | 27 (≈ 91.4 µM) | 25 (≈ 84.6 µM) | 45 (≈ 152 µM) |  |  |  | 
O=C(c1ccc(Cl)cc1)N1CCC(n2cc(-c3noc(=O)[nH]3)nn2)CC1 | 40 (≈ 107 µM) | 55 (≈ 147 µM) | 20 (≈ 53.4 µM) | 25 (≈ 66.7 µM) | 40 (≈ 107 µM) |  |  |  | 
OC(Cn1cncn1)(Cn1cncn1)c1ccc(F)cc1F [FLUCONAZOLE] | 5 (≈ 16.3 µM) | 5 (≈ 16.3 µM) | 5 (≈ 16.3 µM) | 10 (≈ 32.7 µM) | 5 (≈ 16.3 µM) |  |  |  | 
O=C(c1ccccc1)N1CCC(n2cc(-c3noc(=O)[nH]3)nn2)CC1 | 85 (≈ 250 µM) | 88 (≈ 259 µM) | 42 (≈ 123 µM) | 42 (≈ 123 µM) | 85 (≈ 250 µM) |  |  |  | 
O=c1[nH]c(-c2cn(C3CCNCC3)nn2)no1 | 27.5 (≈ 116 µM) | 25 (≈ 106 µM) | 15 (≈ 63.5 µM) | 15 (≈ 63.5 µM) |  |  |  |  | inactive
CC(=O)N1CCC(n2cc(-c3noc(=O)[nH]3)nn2)CC1 | 60 (≈ 216 µM) | 61 (≈ 219 µM) | 31 (≈ 111 µM) | 31 (≈ 111 µM) | 65 (≈ 234 µM) |  |  |  | 
CC(C)(C)OC(=O)N1CCC(n2cc(-c3noc(=O)[nH]3)nn2)CC1 | 30 (≈ 89.2 µM) | 25 (≈ 74.3 µM) | 15 (≈ 44.6 µM) | 20 (≈ 59.5 µM) |  |  |  |  | inactive
CCN1CCC(n2cc(-c3noc(=O)[nH]3)nn2)CC1 | 37 (≈ 140 µM) | 39 (≈ 148 µM) | 19 (≈ 71.9 µM) | 19 (≈ 71.9 µM) | 39 (≈ 148 µM) |  |  |  | 
CN1CCC(n2cc(-c3noc(=O)[nH]3)nn2)CC1 | 20 (≈ 79.9 µM) | 25 (≈ 99.9 µM) | 10 (≈ 40 µM) | 12.5 (≈ 49.9 µM) | 60 (≈ 240 µM) |  |  |  | 
Cc1ccc(S(=O)(=O)N2CCC(n3cc(-c4noc(=O)[nH]4)nn3)CC2)cc1 | 30 (≈ 76.8 µM) | 33 (≈ 84.5 µM) | 25 (≈ 64 µM) | 20 (≈ 51.2 µM) | 40 (≈ 102 µM) |  |  |  | 
